Measured values taken from ChEMBL document CHEMBL1629686, “Substrate selectivity and a novel role in inhibitor discrimination by residue 237 in the KPC-2 beta-lactamase” (Antimicrob Agents Chemother, 2010).
Converted amounts (≈) assume the structure as drawn.

Tests used:
Type in all cases: functional
[1] = test system: Escherichia coli; test: Antimicrobial activity against Escherichia coli DH10B harboring beta-lactamase KPC-2 T237H mutant by agar dilution method in presence of beta-lactamase inhibitor Tazobactam; settings: K-12 DH10B
How it was run: (§1)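 LB agar dilution MICs by CLSI criteria, inoculated with a Steers replicator. […] Strains were E. coli DH10B with or without pBC SK(+) carrying wild-type blaKPC-2 or a position 237 variant.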

[2] = test system: Escherichia coli; test: Antimicrobial activity against Escherichia coli DH10B harboring beta-lactamase KPC-2 T237P mutant by agar dilution method; settings: K-12 DH10B
How it was run: (§2)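 LB agar dilution MICs followed CLSI criteria, with inocula applied by Steers replicator. […] Piperacillin-tazobactam was tested at an 8:1 ratio. Wild-type and mutant blaKPC-2 were carried on pBC SK(+), or wild type on pBR322-catI, in E. coli DH10B.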

[3] = test system: Escherichia coli; test: Antimicrobial activity against Escherichia coli DH10B harboring beta-lactamase KPC-2 T237E mutant by agar dilution method; settings: K-12 DH10B; how it was run: as §2
[4] = test system: Escherichia coli; test: Antimicrobial activity against Escherichia coli DH10B harboring beta-lactamase KPC-2 T237G mutant by agar dilution method; settings: K-12 DH10B; how it was run: as §2
[5] = test system: Escherichia coli; test: Antimicrobial activity against Escherichia coli DH10B harboring beta-lactamase KPC-2 T237M mutant by agar dilution method; settings: K-12 DH10B; how it was run: as §2
[6] = test system: Escherichia coli; test: Antimicrobial activity against Escherichia coli DH10B harboring plasmid pBR322-catI carrying beta-lactamase KPC-2 by agar dilution method; settings: K-12 DH10B; how it was run: as §2
[7] = test system: Escherichia coli; test: Antimicrobial activity against Escherichia coli DH10B harboring beta-lactamase KPC-2 T237Y mutant by agar dilution method; settings: K-12 DH10B; how it was run: as §2
[8] = test system: Escherichia coli; test: Antimicrobial activity against Escherichia coli DH10B harboring beta-lactamase KPC-2 T237N mutant by agar dilution method; settings: K-12 DH10B; how it was run: as §2
[9] = test system: Escherichia coli; test: Antimicrobial activity against Escherichia coli DH10B harboring beta-lactamase KPC-2 T237R mutant by agar dilution method; settings: K-12 DH10B; how it was run: as §2
[10] = test system: Escherichia coli; test: Antimicrobial activity against Escherichia coli DH10B harboring beta-lactamase KPC-2 T237I mutant by agar dilution method in presence of beta-lactamase inhibitor Tazobactam; settings: K-12 DH10B; how it was run: as §1
[11] = test system: Escherichia coli; test: Antimicrobial activity against Escherichia coli DH10B harboring beta-lactamase KPC-2 T237E mutant by agar dilution method in presence of beta-lactamase inhibitor Tazobactam; settings: K-12 DH10B; how it was run: as §1
[12] = test system: Escherichia coli; test: Antimicrobial activity against Escherichia coli DH10B harboring beta-lactamase KPC-2 T237W mutant by agar dilution method in presence of beta-lactamase inhibitor Tazobactam; settings: K-12 DH10B; how it was run: as §1
[13] = test system: Klebsiella pneumoniae; test: Antimicrobial activity against Klebsiella pneumoniae 1534 expressing beta-lactamase KPC-2 by agar dilution method
How it was run: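 MICs were determined by LB agar dilution following CLSI criteria, with a Steers replicator. […] Piperacillin-tazobactam was kept at an 8:1 ratio.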

[14] = test system: Escherichia coli; test: Antimicrobial activity against Escherichia coli DH10B harboring beta-lactamase KPC-2 T237F mutant by agar dilution method; settings: K-12 DH10B; how it was run: as §2
[15] = test system: Escherichia coli; test: Antimicrobial activity against Escherichia coli DH10B by agar dilution method; settings: K-12 DH10B; how it was run: as §2
[16] = test system: Escherichia coli; test: Antimicrobial activity against Escherichia coli DH10B harboring beta-lactamase KPC-2 T237D mutant by agar dilution method; settings: K-12 DH10B; how it was run: as §2
[17] = test system: Escherichia coli; test: Antimicrobial activity against Escherichia coli DH10B harboring beta-lactamase KPC-2 T237L mutant by agar dilution method; settings: K-12 DH10B; how it was run: as §2
[18] = test system: Escherichia coli; test: Antimicrobial activity against Escherichia coli DH10B harboring plasmid pBC SK(+) carrying wild type beta-lactamase KPC-2 by agar dilution method; settings: K-12 DH10B; how it was run: as §2
[19] = test system: Escherichia coli; test: Antimicrobial activity against Escherichia coli DH10B harboring beta-lactamase KPC-2 T237K mutant by agar dilution method in presence of beta-lactamase inhibitor Tazobactam; settings: K-12 DH10B; how it was run: as §1
[20] = test system: Escherichia coli; test: Antimicrobial activity against Escherichia coli DH10B harboring beta-lactamase KPC-2 T237I mutant by agar dilution method; settings: K-12 DH10B; how it was run: as §2
[21] = test system: Escherichia coli; test: Antimicrobial activity against Escherichia coli DH10B harboring beta-lactamase KPC-2 T237V mutant by agar dilution method; settings: K-12 DH10B; how it was run: as §2
[22] = test system: Escherichia coli; test: Antimicrobial activity against Escherichia coli DH10B harboring plasmid […] by agar dilution method; settings: K-12 DH10B; how it was run: as §2
[23] = test system: Escherichia coli; test: Antimicrobial activity against Escherichia coli DH10B harboring beta-lactamase KPC-2 T237S mutant by agar dilution method; settings: K-12 DH10B; how it was run: as §2
[24] = test system: Escherichia coli; test: Antimicrobial activity against Escherichia coli DH10B harboring beta-lactamase KPC-2 T237H mutant by agar dilution method; settings: K-12 DH10B; how it was run: as §2
[25] = test system: Escherichia coli; test: Antimicrobial activity against Escherichia coli DH10B harboring beta-lactamase KPC-2 T237W mutant by agar dilution method; settings: K-12 DH10B; how it was run: as §2
[26] = test system: Escherichia coli; test: Antimicrobial activity against Escherichia coli DH10B harboring beta-lactamase KPC-2 T237Q mutant by agar dilution method; settings: K-12 DH10B; how it was run: as §2
[27] = test system: Escherichia coli; test: Antimicrobial activity against Escherichia coli DH10B harboring beta-lactamase KPC-2 T237K mutant by agar dilution method; settings: K-12 DH10B; how it was run: as §2
[28] = test system: Escherichia coli; test: Antimicrobial activity against Escherichia coli DH10B harboring beta-lactamase KPC-2 T237C mutant by agar dilution method; settings: K-12 DH10B; how it was run: as §2
[29] = test system: Escherichia coli; test: Antimicrobial activity against Escherichia coli DH10B harboring beta-lactamase KPC-2 T237A mutant by agar dilution method; settings: K-12 DH10B; how it was run: as §2
[30] = test system: Escherichia coli; test: Antimicrobial activity against Escherichia coli DH10B harboring beta-lactamase KPC-2 T237Q mutant by agar dilution method in presence of beta-lactamase inhibitor Tazobactam; settings: K-12 DH10B; how it was run: as §1
[31] = test system: Escherichia coli; test: Antimicrobial activity against Escherichia coli DH10B harboring beta-lactamase KPC-2 T237L mutant by agar dilution method in presence of beta-lactamase inhibitor Sulbactam; settings: K-12 DH10B
How it was run: (§3)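 LB agar dilution MICs by CLSI criteria, applied with a Steers replicator. […] Hosts were E. coli DH10B carrying pBC SK(+) with wild-type blaKPC-2 or a position 237 variant.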

[32] = test system: Escherichia coli; test: Antimicrobial activity against Escherichia coli DH10B harboring beta-lactamase KPC-2 T237P mutant by agar dilution method in presence of beta-lactamase inhibitor clavulanic acid; settings: K-12 DH10B
How it was run: (§4)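 LB agar dilution MICs per CLSI criteria, inoculated with a Steers replicator. […] Strains: E. coli DH10B alone, DH10B carrying empty pBC SK(+), or DH10B carrying pBC SK(+)-blaKPC-2 position 237 variants made by site-saturation mutagenesis and confirmed by sequencing. Plasmid selection used 20 mg/liter chloramphenicol.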

[33] = test system: Escherichia coli; test: Antimicrobial activity against Escherichia coli DH10B harboring beta-lactamase KPC-2 T237R mutant by agar dilution method in presence of beta-lactamase inhibitor Sulbactam; settings: K-12 DH10B; how it was run: as §4
[34] = test system: Escherichia coli; test: Antimicrobial activity against Escherichia coli DH10B harboring beta-lactamase KPC-2 T237M mutant by agar dilution method in presence of beta-lactamase inhibitor clavulanic acid; settings: K-12 DH10B; how it was run: as §3
[35] = test system: Escherichia coli; test: Antimicrobial activity against Escherichia coli DH10B harboring beta-lactamase KPC-2 T237C mutant by agar dilution method in presence of beta-lactamase inhibitor Sulbactam; settings: K-12 DH10B; how it was run: as §4
[36] = test system: Escherichia coli; test: Antimicrobial activity against Escherichia coli DH10B harboring beta-lactamase KPC-2 T237K mutant by agar dilution method in presence of beta-lactamase inhibitor clavulanic acid; settings: K-12 DH10B; how it was run: as §4
[37] = test system: Escherichia coli; test: Antimicrobial activity against Escherichia coli DH10B harboring beta-lactamase KPC-2 T237Q mutant by agar dilution method in presence of beta-lactamase inhibitor Sulbactam; settings: K-12 DH10B; how it was run: as §3
[38] = test system: Escherichia coli; test: Antimicrobial activity against Escherichia coli DH10B harboring beta-lactamase KPC-2 T237D mutant by agar dilution method in presence of beta-lactamase inhibitor clavulanic acid; settings: K-12 DH10B; how it was run: as §3
[39] = test system: Escherichia coli; test: Antimicrobial activity against Escherichia coli DH10B harboring beta-lactamase KPC-2 T237C mutant by agar dilution method in presence of beta-lactamase inhibitor clavulanic acid; settings: K-12 DH10B; how it was run: as §4

Compound	MIC [2]	MIC [3]	MIC [4]	MIC [5]	MIC [6]	MIC [7]	MIC [8]	MIC [9]	MIC [13]	MIC [14]	MIC [15]	MIC [16]	MIC [17]	MIC [18]	MIC [20]	MIC [21]	MIC [22]	MIC [23]	MIC [24]	MIC [25]	other results
CCN1CCN(C(=O)N[C@@H](C(=O)N[C@@H]2C(=O)N3[C@@H]2SC(C)(C)[C@@H]3C(=O)O)c2ccccc2)C(=O)C1=O [PIPERACILLIN]	1 µg/mL (≈ 1.93 µM)	8 µg/mL (≈ 15.5 µM)	16 µg/mL (≈ 30.9 µM)	32 µg/mL (≈ 61.8 µM)	1020 µg/mL (≈ 1980 µM)	4 µg/mL (≈ 7.73 µM)	8 µg/mL (≈ 15.5 µM)	4 µg/mL (≈ 7.73 µM)	1020 µg/mL (≈ 1980 µM)	4 µg/mL (≈ 7.73 µM)	2 µg/mL (≈ 3.86 µM)	4 µg/mL (≈ 7.73 µM)	16 µg/mL (≈ 30.9 µM)	128 µg/mL (≈ 247 µM)	8 µg/mL (≈ 15.5 µM)	16 µg/mL (≈ 30.9 µM)	2 µg/mL (≈ 3.86 µM)	128 µg/mL (≈ 247 µM)	8 µg/mL (≈ 15.5 µM)	8 µg/mL (≈ 15.5 µM)	MIC [1]: 1 µg/mL; MIC [10]: 1 µg/mL; MIC [11]: 0.5 µg/mL; MIC [12]: 1 µg/mL; MIC [19]: 0.5 µg/mL; MIC [26]: 64 µg/mL (≈ 124 µM); MIC [27]: 1 µg/mL (≈ 1.93 µM); MIC [28]: 4 µg/mL (≈ 7.73 µM); MIC [29]: 64 µg/mL (≈ 124 µM); MIC [30]: 4 µg/mL
CC1(C)S[C@@H]2[C@H](NC(=O)[C@H](N)c3ccccc3)C(=O)N2[C@H]1C(=O)O [AMPICILLIN]	1 µg/mL (≈ 2.86 µM)	32 µg/mL (≈ 91.6 µM)	128 µg/mL (≈ 366 µM)	128 µg/mL (≈ 366 µM)	4100 µg/mL (≈ 11700 µM)	16 µg/mL (≈ 45.8 µM)	32 µg/mL (≈ 91.6 µM)	4 µg/mL (≈ 11.4 µM)	8190 µg/mL (≈ 23400 µM)	16 µg/mL (≈ 45.8 µM)	1 µg/mL (≈ 2.86 µM)	16 µg/mL (≈ 45.8 µM)	64 µg/mL (≈ 183 µM)	256 µg/mL (≈ 733 µM)	64 µg/mL (≈ 183 µM)	128 µg/mL (≈ 366 µM)	1 µg/mL (≈ 2.86 µM)	512 µg/mL (≈ 1470 µM)	64 µg/mL (≈ 183 µM)	16 µg/mL (≈ 45.8 µM)	MIC [31]: 16 µg/mL; MIC [32]: 1 µg/mL; MIC [33]: 1 µg/mL; MIC [34]: 8 µg/mL; MIC [35]: 1 µg/mL; MIC [36]: 1 µg/mL; MIC [37]: 64 µg/mL; MIC [38]: 8 µg/mL; MIC [26]: 256 µg/mL (≈ 733 µM); MIC [27]: 1 µg/mL (≈ 2.86 µM); MIC [28]: 4 µg/mL (≈ 11.4 µM); MIC [29]: 256 µg/mL (≈ 733 µM); MIC [39]: 1 µg/mL
